# In ChEMBL document CHEMBL3351961, “In vitro antitumor activity evaluation of some 1,2,4-triazine derivatives bearing piperazine amide moiety against breast cancer cells” (Bioorg Med Chem, 2014):
# Tested on: MCF7
# Experiment: Cytotoxicity against human MCF7 cells after 24 hrs by MTT assay
# Type: functional, cell-based
# Conditions: MCF7, 24 h, in the assay text read “XTT assay” for “MTT assay”
# How it was run: (§1)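 Cells grown in RPMI with fetal calf serum, penicillin/streptomycin, 37 °C, 5% CO2. Seeded 2 × 10^4 cells/well, then 24 h. Medium replaced with compound at 3.9–500 µg/ml (DMSO stocks diluted in medium, final DMSO under 0.1%). XTT read-out of mitochondrial activity: 3 h at 37 °C, OD 480 nm (reference 680 nm). IC50 by non-linear regression; duplicate experiments; cisplatin positive control.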
row,Compound,IC50 [µM]
1,Cc1ccc(-c2nnc(N3CCN(C(=O)CN4CCN(c5cccc(Cl)c5)CC4)CC3)nc2-c2ccc(C)cc2)cc1,797
2,Cc1ccc(-c2nnc(N3CCN(C(=O)CN4CCN(c5ccccc5Cl)CC4)CC3)nc2-c2ccc(C)cc2)cc1,859
3,O=C(CN1CCN(c2cccc(Cl)c2)CC1)N1CCN(c2nnc(-c3ccc(Cl)cc3)c(-c3ccc(Cl)cc3)n2)CC1,> 803
4,COc1cccc(N2CCN(CC(=O)N3CCN(c4nnc(-c5ccccc5)c(-c5ccccc5)n4)CC3)CC2)c1,> 911
5,Cc1ccc(-c2nnc(N3CCN(C(=O)CN4CCN(c5ccccc5)CC4)CC3)nc2-c2ccc(C)cc2)cc1,914
6,COc1ccc(-c2nnc(N3CCN(C(=O)CN4CCN(c5cccc(Cl)c5)CC4)CC3)nc2-c2ccc(OC)cc2)cc1,> 814
7,COc1ccc(-c2nnc(N3CCN(C(=O)CN4CCN(c5ccc(Cl)cc5)CC4)CC3)nc2-c2ccc(OC)cc2)cc1,607
8,COc1ccccc1N1CCN(CC(=O)N2CCN(c3nnc(-c4ccc(Cl)cc4)c(-c4ccc(Cl)cc4)n3)CC2)CC1,330
9,Cc1ccc(-c2nnc(N3CCN(C(=O)CN4CCN(c5ccc(Cl)cc5)CC4)CC3)nc2-c2ccc(C)cc2)cc1,660
10,O=C(CN1CCN(c2ccccc2)CC1)N1CCN(c2nnc(-c3ccc(Cl)cc3)c(-c3ccc(Cl)cc3)n2)CC1,> 850
11,COc1ccc(-c2nnc(N3CCN(C(=O)CN4CCN(c5ccc(OC)cc5)CC4)CC3)nc2-c2ccc(OC)cc2)cc1,> 821
12,COc1ccc(-c2nnc(N3CCN(C(=O)CN4CCN(c5ccc([N+](=O)[O-])cc5)CC4)CC3)nc2-c2ccc(OC)cc2)cc1,> 801
13,COc1ccc(-c2nnc(N3CCN(C(=O)CN4CCN(c5ccccc5)CC4)CC3)nc2-c2ccc(OC)cc2)cc1,> 864
14,COc1ccc(N2CCN(CC(=O)N3CCN(c4nnc(-c5ccc(Cl)cc5)c(-c5ccc(Cl)cc5)n4)CC3)CC2)cc1,> 809
15,COc1ccc(N2CCN(CC(=O)N3CCN(c4nnc(-c5ccccc5)c(-c5ccccc5)n4)CC3)CC2)cc1,> 911
16,O=C(CN1CCN(c2ccccc2)CC1)N1CCN(c2nnc(-c3ccccc3)c(-c3ccccc3)n2)CC1,> 963

# Tested on: not listed separately
# Experiment: Cytotoxicity against mouse NIH/3T3 cells after 24 hrs by MTT assay
# Type: cell-based
# Conditions: NIH3T3, 24 h, in the assay text read “XTT assay” for “MTT assay”
# How it was run: as §1
row,Compound,IC50 [µM]
1,Cc1ccc(-c2nnc(N3CCN(C(=O)CN4CCN(c5cccc(Cl)c5)CC4)CC3)nc2-c2ccc(C)cc2)cc1,859
2,Cc1ccc(-c2nnc(N3CCN(C(=O)CN4CCN(c5ccccc5Cl)CC4)CC3)nc2-c2ccc(C)cc2)cc1,> 859
3,O=C(CN1CCN(c2cccc(Cl)c2)CC1)N1CCN(c2nnc(-c3ccc(Cl)cc3)c(-c3ccc(Cl)cc3)n2)CC1,> 803
4,COc1cccc(N2CCN(CC(=O)N3CCN(c4nnc(-c5ccccc5)c(-c5ccccc5)n4)CC3)CC2)c1,361
5,Cc1ccc(-c2nnc(N3CCN(C(=O)CN4CCN(c5ccccc5)CC4)CC3)nc2-c2ccc(C)cc2)cc1,> 914
6,COc1ccc(-c2nnc(N3CCN(C(=O)CN4CCN(c5cccc(Cl)c5)CC4)CC3)nc2-c2ccc(OC)cc2)cc1,> 814
7,COc1ccc(-c2nnc(N3CCN(C(=O)CN4CCN(c5ccc(Cl)cc5)CC4)CC3)nc2-c2ccc(OC)cc2)cc1,> 814
8,COc1ccccc1N1CCN(CC(=O)N2CCN(c3nnc(-c4ccc(Cl)cc4)c(-c4ccc(Cl)cc4)n3)CC2)CC1,404
9,Cc1ccc(-c2nnc(N3CCN(C(=O)CN4CCN(c5ccc(Cl)cc5)CC4)CC3)nc2-c2ccc(C)cc2)cc1,567
10,O=C(CN1CCN(c2ccccc2)CC1)N1CCN(c2nnc(-c3ccc(Cl)cc3)c(-c3ccc(Cl)cc3)n2)CC1,> 850
11,COc1ccc(-c2nnc(N3CCN(C(=O)CN4CCN(c5ccc(OC)cc5)CC4)CC3)nc2-c2ccc(OC)cc2)cc1,> 821
12,COc1ccc(-c2nnc(N3CCN(C(=O)CN4CCN(c5ccc([N+](=O)[O-])cc5)CC4)CC3)nc2-c2ccc(OC)cc2)cc1,> 801
13,COc1ccc(-c2nnc(N3CCN(C(=O)CN4CCN(c5ccccc5)CC4)CC3)nc2-c2ccc(OC)cc2)cc1,> 864
14,COc1ccc(N2CCN(CC(=O)N3CCN(c4nnc(-c5ccc(Cl)cc5)c(-c5ccc(Cl)cc5)n4)CC3)CC2)cc1,> 809
15,COc1ccc(N2CCN(CC(=O)N3CCN(c4nnc(-c5ccccc5)c(-c5ccccc5)n4)CC3)CC2)cc1,> 911
16,O=C(CN1CCN(c2ccccc2)CC1)N1CCN(c2nnc(-c3ccccc3)c(-c3ccccc3)n2)CC1,> 963
